Source: PubChem (several laboratories)
L major viab – Leishmania major promastigote growth inhibition, primary screen; Leishmania major promastigotes, resazurin fluorescence viability; inhibition, % at 10 µM; actives 9% (n = 200,000); AID 1063, 2008; in the data active means inhibition above about 50%;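 further: promastigotes grown with compound for 44 hours at 28 °C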
T cruzi repl – inhibitors of intracellular T. cruzi growth, primary screen, luminescence, NIH3T3 host cells; actives 1.4% (n = 300,000); inhibition, % (test concentration not listed); T. cruzi beta-gal in NIH3T3, 90 h;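 active means mean inhibition across valid replicates above about 55%, limit read from the data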;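 further: signal also drops with host cell toxicity which is not excluded here; 0% = plate median of DMSO wells and 100% = zero luminescence signal; higher percent means less beta-gal luminescence so fewer parasites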
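Assay system: NIH/3T3 fibroblasts plus reporter T. cruzi. Amount: NIH/3T3 cells, 5,000 per well. Buffer or medium: DMEM, 2% fetal bovine serum. Doses: compound pinned at 50 nL/well, DMSO. Schedule: ≥90 h infection period, 3 h prior cell attachment. Signal: luminescent β-galactosidase signal after 60 min lysis. Read-out: parasite load inhibition, %.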
UPR CHOP act – activators of apoptotic CHOP UPR arm, primary screen, cell-based, CHO-CHOP luciferase reporter, luminescence, uHTS. UPR activation; percent of tunicamycin response over DMSO baseline. activation, % at 10 µM. actives 0.34% (n = 330,000);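 active means at 10 µM dose, activation of 40% or more, normalized to positive control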;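 further: 100% = tunicamycin at 10 µg/mL and 0% = DMSO alone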
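measured by = luciferase luminescence | assay system = CHO-CHOP cells, stable luciferase reporter of PERK-eIF2a-CHOP signalling | amount = 500 reporter cells seeded per well | timing = 6 h compound exposure at 37 °C after overnight seeding | controls = positive tunicamycin 10 µg/mL, negative DMSO alone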
CHOP inhibitor – inhibitors of CHOP promoter induction, primary screen, cell-based, unfolded protein response, luciferase reporter | CHO-K1 CHOP-promoter luciferase, tunicamycin-induced, 15-18 h | inhibition, % at 10 µM | actives 3.8% (n = 220,000) | AID 2732, 2010;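 active means compounds that reduced the stress-induced luciferase reporter signal by more than about 70% of percent inhibition, limit read from the data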;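 further: 0% = tunicamycin plus vehicle and 100% = wells without tunicamycin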
Dynein cargo inh – inhibitors of GR-EGFP nuclear translocation, primary screen, dynein cargo transport inhibitor project, imaging, high-content, 3617.4 mouse cells. test concentration mostly 20 µM; stimulated with dexamethasone, 1 µM; stronger effect = lower value. z-score, hits read low. actives 0.47% (n = 220,000). AID 1381, 2008;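 active means plate z-score of nuclear minus cytoplasmic receptor signal below a set negative limit, without overly bright fluorescence or cell loss, cut at about -3.5 in these data, passing the limit was not always enough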;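 further: z-score of nuclear minus cytoplasmic ring GR-EGFP intensity difference per well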
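Schedule: 48 h induction, then 1 h compound, then 30 min agonist, 37 °C. Buffer or medium: tetracycline-free induction medium containing charcoal-stripped FBS. Reagent: 1.0 µM final dexamethasone stimulus. Evaluation: nuclear versus cytoplasmic GR-EGFP signal, averaged per well. Signal: high-content fluorescence imaging after fixation.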
UPR XBP1 act – activators of adaptive XBP1 UPR arm, primary screen, cell-based, CHO-XBP1 luciferase reporter, luminescence, uHTS; IRE1-XBP1 UPR activation; percent of tunicamycin response, DMSO as zero; activation, % at 20 µM; actives 0.33% (n = 330,000);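 active means versus positive control, 20 µM dose yields 30% or more activation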;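 further: 100% = tunicamycin at 10 µg/mL and 0% = DMSO only wells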
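Material: IRE1-XBP1 luciferase reporter CHO line / Quantity: one thousand reporter cells per well / Buffer or medium: F12 with 10% serum / Compound: 20 µM single concentration, DMSO 1% / Times: 6 h treatment, 37 °C / Detection: Steady-Glo luciferase glow luminescence, 10 min after reagent addition / Benchmarks: tunicamycin high, DMSO low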
Starred values were filed as active, the others as inactive; / = not tested or not shown. Many of the other results were omitted from the sample, so hits are more common in it than they were.

SMILES	L major viab	T cruzi repl	UPR CHOP act	CHOP inhibitor	Dynein cargo inh	UPR XBP1 act
COc1ccccc1N1CC(C(=O)Nc2nnc(SCC(=O)N3CCOCC3)s2)CC1=O (configuration not stated)	/	9	1	/	/	0
C#CCn1c(=NC(=O)c2ccc(Br)s2)sc2cc(NC(C)=O)ccc21	45	6	2	-3	-0.78	-1
CC(c1ccco1)N(C(=O)c1ccc(F)cc1)c1ccccn1 (configuration not stated)	-8	-6	-1	-18	-0.93	-4
COc1ccccc1OCCCCCCN1CCOCC1	89*	2	1	-1	0.49	-1
CC(C)Cc1nc2sc3c(=O)n(N)cnc3c2c2c1COC(C)(C)C2	-1	8	3	14	-1.5	5
COc1c(Cl)cc(Cl)cc1C(=O)Nc1ccc(CN2CCOCC2)cc1	/	-31	2	/	/	2
Cc1cc(Br)ccc1NC(=O)C1C2CCC(O2)C1C(=O)O (configuration not stated)	/	-12	1	/	/	0
COc1cc(Cl)nn(-c2ccccc2)c1=O	6	-7	0	-9	3.2	-1
CSc1cccc(NC(=S)N2CCCN(Cc3cccc(Cl)c3)C2)c1	90*	43	1	61	0.0088	-3
Fc1ccc(CNc2nc(-c3ccccc3)nc3ccccc23)cc1	69*	57*	-2	73*	2.6	-4
COc1cccc(/C=C2\CCc3ccccc3C2=O)c1	/	15	0	-14	-1.1	-6
CN1CCN(c2ccc(S(=O)(=O)N3CCCCC3)cc2NC(=O)/C=C/c2ccc(Cl)c([N+](=O)[O-])c2)CC1	/	60*	16	/	/	3
CN(C)CCCNC(=O)C[C@H]1C[C@H](C(=O)N2CCOCC2)[C@@]2(C)c3[nH]c4cc(-c5ccco5)ccc4c3CCN2C1=O	/	/	2	/	/	0
O=C(c1cnn(-c2ccccc2)c1-n1cccc1)N1CCN(C2CCCCC2)CC1	75*	0	0	11	-0.65	2
COc1cc(NC(=O)Cn2nc(-c3ccc(F)cc3)ccc2=O)ccc1-n1cnnn1	-8	-7	1	1	0.55	3
CCC1=Nc2cc(C(=O)NCCCOC)ccc2Sc2ccccc21	19	56*	0	/	0.23	5
O=C(Nc1cccc(Br)c1)c1ccc(CSc2ccccc2)cc1	-4	-9	3	-26	-0.27	0
N#Cc1ccccc1COc1cccc2c1CCCC2O (configuration not stated)	/	-6	2	/	/	7
Cc1cc(C)n(-c2ccc(NC(=O)C3CCCCN3C(=O)c3ccoc3C)cc2)n1 (configuration not stated)	/	-10	-1	/	/	-6
O=C(CN1C(=O)CCC1=O)Nc1nc(-c2ccccn2)cs1	0	-17	2	20	0.49	0
CC[n+]1c(/C=C(\C)SC)sc2ccccc21	65*	33	-2	21	-0.67	1
C/C(=N\NC(=O)Cc1ccccc1)c1ccc(Br)s1	/	-14	2	/	/	-1
Cc1ccc(C(=O)Nn2cnnc2)cc1Cl	/	-2	-2	/	/	2
CCOC(=O)N1CCN(CC(=O)Nc2cc(OCC)ccc2OCC)CC1	-2	/	0	-2	-1.6	-2
CC1(C)CC(=O)c2c(O)cc(OCc3ccc(Br)cc3)cc2O1	69*	44	5	25	0.91	2
SMILES	L major viab	T cruzi repl	UPR CHOP act	CHOP inhibitor	Dynein cargo inh	UPR XBP1 act
CCN1CCN(c2nc3ccccc3nc2C(C#N)C(=O)OC2CCCCC2)CC1 (configuration not stated)	85*	/	/	-26	-0.28	/
COc1cccc(OCCNC(=O)CSc2ccc(C(F)(F)F)cc2[N+](=O)[O-])c1	-5	9	-1	85*	-0.63	-2
COc1cc(/C=N/NC(=O)c2cn(-c3cccc(C)n3)cn2)ccc1O	98*	-9	0	-5	-0.62	-2
CCN1CCN(c2ncc3c(n2)CC(c2ccc(OC)c(OC)c2)CC3=O)CC1 (configuration not stated)	99*	6	-2	63	3.8	-2
O=C1NC[C@@H](Cc2ccc(O)cc2)N(CCc2cccc3ccccc23)C1=O	/	-22	0	-1	1.8	-1
Cc1cccc(N(CC(=O)NCCc2ccccc2)C(=O)c2csnn2)c1	/	9	1	/	/	-4
CC1=C/C(=N\NC(=S)Nc2cccnc2)CC(C)(C)C1	99*	49	/	-97	1.2	/
CCCCCCn1c(=O)[nH]c2nc3cc(N)c(C)cc3nc2c1=O	48	/	/	101*	-0.18	/
O=C(Cn1ccc(NC(=O)OCc2ccccc2)nc1=O)NCc1nc2ccccc2[nH]1	/	/	1	/	/	-2
CCN(CC)S(=O)(=O)c1ccc(N2CCCC2)c(C(=O)Nc2ccc(OC)c(Cl)c2)c1	91*	12	-2	31	-0.28	-3
N/C(=N\OC(=O)CSc1ccccc1)c1cccc([N+](=O)[O-])c1	81*	-4	3	-12	1.1	2
CC(C)(C)[C@H]1COC(=O)[C@@H](Cc2ccc(F)cc2)CC/C=C/C[C@@H](CC(=O)N[C@@H](CO)Cc2ccccc2)C(=O)N1	/	/	1	/	/	-4
CC(CCCCCCCCC(=O)O)N(CCO)C(=O)OC(C)(C)C (configuration not stated)	/	/	1	/	/	0
C[n+]1c2n(c3ccccc31)N=C(c1ccc(Br)cc1)CS2	97*	45	2	-16	-0.38	0
Cc1ccc(Cn2ccc(NC(=O)CCSc3nc(-c4ccco4)cc(C(F)(F)F)n3)n2)cc1	10	11	0	90*	0.46	2
S=c1[nH]ncn1/N=C/c1cccs1	/	-5	0	-13	-0.37	-1
Cc1ccc(C=C2C(Cl)=C(Cl)C(Cl)=C2Cl)cc1	/	-24	-4	107*	-6.2*	-4
COc1ccc([N+](=O)[O-])cc1N(CC(=O)NCCC1=CCCCC1)S(C)(=O)=O	71*	20	-1	26	1.2	-5
COC1(C)CC2C(CC1OC(=O)c1cc([N+](=O)[O-])cc([N+](=O)[O-])c1)C2(C)C (configuration not stated)	100*	48	-1	22	0.62	-3
CCn1c2ccccc2c2cc(NC(=O)CSc3nnc(-c4cccc(OC)c4)n3N)ccc21	17	22	-1	40	-0.092	4
